# Laboratory results reported in ChEMBL document CHEMBL1138240, “Identifying merozoite surface protein 4 and merozoite surface protein 7 Plasmodium falciparum protein family members specifically binding to human erythrocytes suggests a new malarial parasite-redundant survival mechanism” (J Med Chem, 2007).
# Calls of active or inactive are those of the source. The rule behind the calls is not given here. Peptide text beside a SMILES is read from it.
# Tests used:
# Plasmodium falciparum [1] = assay: Inhibition of Plasmodium falciparum FCB2 merozoite invasion of human erythrocytes at 100 uM; format: functional; set-up: scale not given: the % may be the effect or the level left
# Outline: (§1)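 Sorbitol-synchronized P. falciparum FCB-2 was grown to late schizonts and set at 0.5% parasitemia and 5% hematocrit in RPMI 1640 with 10% O+ plasma. Peptides were added at 100 or 200 µM, in triplicate. Plates were incubated 18 h at 37 °C under 5% O2/5% CO2/90% N2. RBC were stained with hydroethidine 15 µg/mL for 30 min, washed, and read by flow cytometry (FL2). Values are mean ± SD of three experiments.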
# Plasmodium falciparum [2] = assay: Inhibition of Plasmodium falciparum FCB2 merozoite invasion of human erythrocytes at 200 uM; format: functional; outline: as §1
# Erythrocyte [3] = assay: Binding affinity to 52 kDa erythrocyte membrane protein in trypsin treated human erythrocytes at 1 mg/mL after 1 hr relative to control; format: cell-based
# Outline: (§2)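 Human RBC (1.5 × 10^7 cell/µL in HBS pH 7.2, 1 mL) were treated for 1 h at 37 °C with shaking. […] used neuraminidase at 150 µU/mL. […] used trypsin and chymotrypsin at 1 mg/mL final. Cells were spun and washed thrice with HBS, then tested in the 125I-peptide binding assay. Specific binding is given as % of untreated-RBC control.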
# Erythrocyte [4] = assay: Binding affinity to 52 kDa erythrocyte membrane protein in chymotrypsin treated human erythrocytes at 1 mg/mL after 1 hr relative to control; format: cell-based; outline: as §2
# Erythrocyte [5] = assay: Binding affinity to 52 kDa erythrocyte membrane protein in neuraminidase treated human erythrocytes at 1 mg/mL after 1 hr relative to control; format: cell-based
# Erythrocyte [6] = assay: Displacement of [125I]MSP-4 20494 peptide from 52 kDa erythrocyte membrane protein in human erythrocytes at 30 uM; format: cell-based
# Outline: (§3)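 Competition used 125I-labeled MSP-4 peptide 20494 at 300 nM with 1 × 10^7 human RBC. Unlabeled competitor peptides were present at 3–30 µM. Incubation was 90 min at room temperature. Cells were washed three times with HBS and cell-bound radioactivity was counted on a gamma counter.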
# [7] = Binding affinity to 52 kDa erythrocyte membrane protein in human erythrocytes; format: cell-based
# Outline: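 Saturation binding used RBC at 1.5 × 10^7 cell/µL with 125I-peptide at 0–1800 nM, with or without 200-fold excess unlabeled peptide, for 90 min. Free label was sampled from the supernatant. Cells were washed twice with HBS and bound counts were measured by gamma counting, in triplicate. Affinity constant and sites per cell came from saturation curves; Hill coefficient came from a Hill plot.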
# Erythrocyte [8] = assay: Displacement of [125I]MSP-4 20494 peptide from 52 kDa erythrocyte membrane protein in human erythrocytes; format: cell-based; outline: as §3
# Plasmodium falciparum [9] = assay: Inhibition of Plasmodium falciparum FCB2 merozoite invasion of human erythrocytes at 0.5 mg/mL; format: functional
# Outline: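 Sorbitol-synchronized FCB-2 cultures grown to late schizont stage at 0.5% parasitemia and 5% hematocrit in RPMI 1640 with 10% O-positive plasma. Agent added in triplicate, then incubated 18 h at 37 °C under 5% O2/5% CO2/90% N2. Erythrocytes stained with 15 µg/mL hydroethidine for 30 min at 37 °C. Invasion read by flow cytometry (FL2).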
# Plasmodium falciparum [10] = assay: Inhibition of Plasmodium falciparum FCB2 merozoite invasion of human erythrocytes at […]; format: functional
Compound,Activity (Plasmodium falciparum [1]),inhibition at 200 µM (Plasmodium falciparum [2]),Activity (Erythrocyte [3]),Activity (Erythrocyte [4]),Activity (Erythrocyte [5]),Activity (Erythrocyte [6]),Kd [7],Activity (Erythrocyte [8]),inhibition at 500 µg/mL (Plasmodium falciparum [9]),inhibition (Plasmodium falciparum [10])
CC(C)C[C@H](NC(=O)[C@H](CCCCN)NC(=O)[C@H](CC(=O)O)NC(=O)[C@H](CC(=O)O)NC(=O)CNC(=O)[C@H](CS)NC(=O)CN)C(=O)N[C@@H](CS)C(=O)N[C@@H](CCC(=O)O)C(=O)N[C@@H](Cc1ccc(O)cc1)C(=O)N[C@H](C(=O)NCC(=O)N[C@@H](CC(N)=O)C(=O)N[C@@H](CCCNC(=N)N)C(=O)N[C@@H](CCCNC(=N)N)C(=O)N[C@H](C(=O)N[C@@H](CCCCN)C(=O)N[C@@H](CS)C(=O)N[C@@H](CCCCN)C(=O)N[C@@H](CS)C(=O)N[C@@H](CCCCN)C(=O)O)C(C)C)C(C)C (H-GCGDDKLCEYVGNRRVKCKCK-OH),3%,18%,–,–,–,–,–,–,–,–
H-KQNSHLSEKKIKPEEEYKKF-OH,22%,83%,88%,73%,57%,–,–,–,–,–
CC(C)C[C@H](NC(=O)[C@H](CCCCN)NC(=O)[C@H](Cc1ccc(O)cc1)NC(=O)CNC(=O)[C@H](CCC(=O)O)NC(=O)[C@H](CCCCN)NC(=O)[C@H](CS)NC(=O)[C@H](CCCCN)NC(=O)[C@H](CS)NC(=O)[C@H](CCCCN)NC(=O)[C@@H](NC(=O)[C@H](CCCNC(=N)N)NC(=O)[C@H](CCCNC(=N)N)NC(=O)[C@H](CC(N)=O)NC(=O)CNC(=O)[C@@H](NC(=O)[C@H](Cc1ccc(O)cc1)NC(=O)[C@@H](N)CCC(=O)O)C(C)C)C(C)C)C(=O)N[C@@H](CCC(=O)O)C(=O)NCC(=O)O (H-EYVGNRRVKCKCKEGYKLEG-OH),16%,20%,57%,133%,73%,50%,470 nM,–,–,–
H-MWIVKFLIVVHFFIICTINFY-OH,–,–,–,–,–,–,–,inactive,–,–
H-MRILGEEKPNVDGVSTSNTPY-OH,9%,11%,–,–,–,–,–,–,–,–
H-KPEEEYKKFLEYSFNLLNTM-OH,9%,49%,10%,0%,100%,–,450 nM,–,–,–
H-NLGLFGKNVLSKVKAQSETDY-OH,9%,59%,0%,160%,105%,–,600 nM,–,–,–
CCN(CC)CCCC(C)Nc1ccnc2cc(Cl)ccc12 (centres undefined) [CHLOROQUINE],–,–,–,–,–,–,–,–,100%,–
H-KNVHVLINGNSIIDEIEKNEY-OH,10%,29%,–,–,–,–,–,–,–,–
H-IKNKKLEKLKNIVSGDFVGNY-OH,22%,68%,174%,223%,105%,–,550 nM,–,–,–
O=C(O)CN(CCOCCOCCN(CC(=O)O)CC(=O)O)CC(=O)O [EGTAZIC ACID],–,–,–,–,–,–,–,–,–,83%
H-KDKEYHEQFKNYIYGVYSYA-OH,7%,24%,0%,34%,73%,–,–,–,–,–
